Data set [1] can be described thus: Permeability of the compound at pH 7.4 by PAMPA. The format is ADME.
The nature of data set [2]: AUC in CD1 mouse at 30 mg/kg, po administered as single dose. The class given is ADME, organism-based. Also on record: dose 30 mg/kg, route oral. The note with it: plasma. An outline of the steps:
(§1)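 Female CD1 mice given one oral gavage dose (30, 50 or 200 mg/kg), n=3 per test article. Blood drawn from three mice at 15, 30, 60 min and 2, 4, 6, 8, 10, 24 h after dosing. Plasma concentration measured by LCMS over 24 h.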

The nature of data set [3]: AUC in CD1 mouse at 200 mg/kg, po administered as single dose. The arrangement: dose 200 mg/kg, route oral. Conditions: plasma. The class given is ADME, organism-based. The essentials:
as §1

Data set [4] can be described thus: Cmax in CD1 mouse at 200 mg/kg, po administered as single dose. The note with it: in vivo. The class given is ADME, organism-based. The arrangement: dose 200 mg/kg, route oral. An outline of the steps:
as §1

The test system of data set [5] is Liver. The data set can be described thus: Intrinsic clearance in CD1 mouse liver microsomes after 0.5 to 4 hrs by UPLC-MS analysis. The format is ADME, Microsome. The essentials:
(§2)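 Pooled liver microsomes (female CD-1 mouse or mixed-gender human) at 0.5 mg/mL in 0.1 M potassium phosphate pH 7.4 with EDTA, with NADPH-regenerating solutions A+B; 37 °C with shaking; quenched at 0, 0.5, 1, 2, 4 h with cold methanol containing 10 μM warfarin internal standard. UPLC-MS (SIR); k from log peak-area-ratio slope, t1/2 = 0.693/k, CLint normalised to microsomal protein; triplicate.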

The subject of data set [6] is Liver microsomes. In words: Intrinsic clearance in human liver microsomes after 0.5 to 4 hrs by UPLC-MS analysis. The format is ADME, Microsome. An outline of the steps: as §2
A short description of data set [7]: Cmax in CD1 mouse at 30 mg/kg, po administered as single dose. The class given is ADME, organism-based. Also on record: dose 30 mg/kg, route oral. Conditions: in vivo. The essentials: as §1
Data set [8] can be described thus: AUC (infinity) in CD1 mouse at 50 mg/kg, po administered as single dose. The note with it: plasma. Also on record: time infinity, dose 50 mg/kg, route oral. The format is ADME, organism-based. An outline of the steps:
as §1

Data set [9] can be described thus: Cmax in CD1 mouse at 50 mg/kg, po administered as single dose. The class given is ADME, organism-based. The arrangement: dose 50 mg/kg, route oral. The note with it: in vivo. An outline of the steps: as §1
The nature of data set [10]: Permeability of the compound at pH 4.0 by PAMPA. The class given is ADME. An outline of the steps:
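PAMPA: compound diluted in system buffer at pH 7.4 or 4 as donor; membrane coated with GIT lipid; acceptor buffer; stirred 30 min with 40 μm aqueous boundary layer. UV spectra (250–500 nm) of reference, donor and acceptor; permeability coefficient from spectral AUCs; triplicate.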

`CCCOc1cccc(-c2[nH]c3cc(OC)ccc3c(=O)c2C(=O)OCC)c1` showed a permeability in data set [1] of 340 ×10⁻⁶ cm/s. The AUC(0-inf) in [2] is 1.6 µM·h; in data set [3] it was 7.7 µM·h. For the same molecule, the Cmax is 1800 nM in [4] and 300 nM in [7]. Further, the “Intrinsic clearance (CLint)” value came to 39 µL/min/mg in data set [5] and 12 µL/min/mg in data set [6].

In the case of `CCOC(=O)c1c(-c2ccc3c(c2)OCO3)[nH]c2cc(OC)ccc2c1=O`, the values for the total exposure AUC(0-inf) in data set [2] and in data set [3] were 6.1 µM·h and 65 µM·h, respectively. Besides, the Cmax was 5000 nM in data set [4] and 1500 nM in [7]. The “Intrinsic clearance (CLint)” value in [5] and in data set [6] was 12 µL/min/mg each time.

Regarding `CCOC(=O)c1c(-c2cccc(OC)c2)[nH]c2cc(OC)ccc2c1=O`, the AUC(0-inf) was 8 µM·h in data set [2] and 7.8 µM·h in data set [3]. For the same molecule, the Cmax came to 5800 nM in data set [4] and 8000 nM in data set [7]. Also, the “Intrinsic clearance (CLint)” value in data set [5] came to 7.9 µL/min/mg; in data set [6] it was 5.7 µL/min/mg.

As to `CCOC(=O)c1c(-c2cccc(Cl)c2)[nH]c2cc(OC)ccc2c1=O`, the “Intrinsic clearance (CLint)” value in [5] was 16 µL/min/mg; in data set [6], 3.4 µL/min/mg.

The molecule `CCOC(=O)c1c(-c2cc(F)cc(OC)c2)[nH]c2cc(OC)c(F)cc2c1=O` registered a permeability in data set [1] of 230 ×10⁻⁶ cm/s. Also, the AUC(0-inf) in data set [3] worked out at 19 µM·h; in data set [8] it was 9.3 µM·h. Besides, the Cmax in data set [4] is 1600 nM; in [9], 0.71 µM. Moreover, the entries for the “Intrinsic clearance (CLint)” value in data set [5] and in data set [6] were 6.7 µL/min/mg and 56 µL/min/mg, respectively.

On to `CCOC(=O)c1c(-c2cccc(OCC)c2)[nH]c2cc(OC)ccc2c1=O`, for which the permeability in [1] is 260 ×10⁻⁶ cm/s. For the same molecule, the figures for the AUC(0-inf) in data set [2] and in data set [3] were 5.1 µM·h and 10 µM·h, respectively. Further, the Cmax in data set [4] stood at 2400 nM; in [7], 1900 nM. The figures for the “Intrinsic clearance (CLint)” value in data set [5] and in data set [6] were 12 µL/min/mg and 5.7 µL/min/mg, respectively.

Consider `COc1cc2[nH]c(-c3cccc(Oc4ccccc4)c3)c(C(=O)OCCCN3CCOCC3)c(=O)c2cc1F`, for which the permeability in data set [1] amounted to 880 ×10⁻⁶ cm/s; in data set [10] it was 30 ×10⁻⁶ cm/s. Besides, the results for the “Intrinsic clearance (CLint)” value in data set [5] and in data set [6] were 24 µL/min/mg and 11 µL/min/mg, respectively.

As for `CCOC(=O)c1c(-c2cccc(-c3ccccc3)c2)[nH]c2cc(OC)ccc2c1=O`, the permeability in data set [1] is 2900 ×10⁻⁶ cm/s. Further, the AUC(0-inf) in [2] turned out to be 1.7 µM·h; in data set [3], 4.3 µM·h. Moreover, the Cmax in data set [4] worked out at 430 nM; in data set [7], 230 nM. Also, the “Intrinsic clearance (CLint)” value worked out at 5.7 µL/min/mg in data set [5] and 5 µL/min/mg in [6].

For the molecule `CCOC(=O)c1c(-c2cccc(Oc3ccccc3)c2)[nH]c2cc(OC)ccc2c1=O`, the permeability in [1] came out at 750 ×10⁻⁶ cm/s. The AUC(0-inf) in [2] worked out at 0.15 µM·h; in data set [3], 1 µM·h. Moreover, the Cmax in data set [4] is 400 nM; in data set [7], 60 nM. Moreover, the “Intrinsic clearance (CLint)” value in data set [5] is 35 µL/min/mg.

The molecule `CCOC(=O)c1c(-c2cccc(Oc3ccccc3)c2)[nH]c2cc(OC)c(F)cc2c1=O` registered a permeability in [1] of 560 ×10⁻⁶ cm/s. The “Intrinsic clearance (CLint)” value in [5] stood at 16 µL/min/mg.

Molecule `CCOC(=O)c1c(-c2cccc(Br)c2)[nH]c2cc(OC)c(F)cc2c1=O` yielded a permeability in data set [1] of 670 ×10⁻⁶ cm/s. The figures for the AUC(0-inf) in [3] and in [8] were 160 µM·h and 71 µM·h, respectively. Besides, the Cmax in [4] worked out at 39000 nM; in data set [9] it was 31 µM. For the same molecule, the “Intrinsic clearance (CLint)” value was 2.7 µL/min/mg in [5] and 1.2 µL/min/mg in [6].

The molecule `CCOC(=O)c1c(-c2cccc(Cl)c2)[nH]c2cc(OC)c(F)cc2c1=O` came in with a permeability in data set [1] of 410 ×10⁻⁶ cm/s. For the same molecule, the AUC(0-inf) in data set [3] amounted to 280 µM·h; in [8], 130 µM·h. The Cmax in [4] turned out to be 66000 nM; in data set [9], 38 µM. Moreover, the “Intrinsic clearance (CLint)” value came to 4 µL/min/mg in data set [5] and 0.5 µL/min/mg in data set [6].

As for `COc1cc2[nH]c(-c3cccc(Oc4ccccc4)c3)c(C(=O)OCCO)c(=O)c2cc1F`, in data set [1], the permeability came to 620 ×10⁻⁶ cm/s. For the same molecule, the “Intrinsic clearance (CLint)” value in data set [5] worked out at 11 µL/min/mg; in data set [6] it was 4.8 µL/min/mg.

The record behind these values is ChEMBL document CHEMBL2169740 (J Med Chem, 2012).
